Results: ChEMBL document CHEMBL2375313, “Synthesis, in vitro antitumor evaluation and DNA-binding study of novel tetrahydroquinolines and some derived tricyclic and tetracyclic ring systems” (Eur J Med Chem, 2013)
Converted amounts (≈) assume the structure as drawn. The source made the active and inactive calls. The calls are words filed in the database; no cut-off is given here.

How the values were obtained:
HOP-92 = test: Cytotoxicity against human HOP92 cells assessed as growth inhibition at 10 uM after 48 hrs by sulphorhodamine B assay; assay type: functional; conditions: HOP-92, 48 h, read-out: GI
How it was run: (§1)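 NCI-60 one-dose screen per the NCI Drug Evaluation Branch protocol. Cells given a single 10 µM concentration with 48 h continuous exposure. Growth estimated by sulphorhodamine B protein assay. Result expressed as percentage growth inhibition relative to untreated growth.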

NCI-H23 = test: Cytotoxicity against human NCI-H23 cells assessed as growth inhibition at 10 uM after 48 hrs by sulphorhodamine B assay; assay type: functional; conditions: NCI-H23, 48 h, read-out: GI; how it was run: as §1
[1] = Cytotoxicity against human EKVX cells assessed as growth inhibition at 10 uM after 48 hrs by sulphorhodamine B assay; assay type: functional; conditions: read-out: GI; how it was run: as §1
A549 = test: Cytotoxicity against human A549 cells assessed as growth inhibition at 10 uM after 48 hrs by sulphorhodamine B assay; assay type: functional; conditions: A549, 48 h, read-out: GI; how it was run: as §1
[2] = Displacement of methyl green from DNA (unknown origin) after 24 hrs
How it was run: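 DNA-methyl green complex was stirred in 0.05 M Tris-HCl pH 7.5 with 7.5 mmol MgSO4 at 37 °C for 24 h. Compound was dried down from EtOH in tubes and the DNA-methyl green solution added. A630 was read initially and after 24 h dark incubation at room temperature, corrected and normalized to untreated complex. IC50 is the concentration giving a 50% absorbance decrease; mean ± SD, n = 6.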

[3] = Binding affinity to DNA (unknown origin) at 5 mg/mL by RP-TLC plate analysis
How it was run: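 Reversed-phase C18 TLC plates pre-developed in methanol/water 8:2. Compound spotted at origin (5 mg/mL in methanol), then DNA (1 mg/mL in water/methanol 8:2) applied at the same spot. Plates developed in the same eluent; DNA located by anisaldehyde spray (blue). Ethidium bromide as positive control.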

NCI/ADR-RES = test: Cytotoxicity against human NCI/ADR-RES cells assessed as growth inhibition at 10 uM after 48 hrs by sulphorhodamine B assay; assay type: functional; conditions: read-out: GI; how it was run: as §1
SNB-75 = test: Cytotoxicity against human SNB75 cells assessed as growth inhibition at 10 uM after 48 hrs by sulphorhodamine B assay; assay type: functional; conditions: SNB-75, 48 h, read-out: GI; how it was run: as §1
U-251 = test: Cytotoxicity against human U251 cells assessed as growth inhibition at 10 uM after 48 hrs by sulphorhodamine B assay; assay type: functional; conditions: U-251, 48 h, read-out: GI; how it was run: as §1
SNB-19 = test: Cytotoxicity against human SNB19 cells assessed as growth inhibition at 10 uM after 48 hrs by sulphorhodamine B assay; assay type: functional; conditions: SNB-19, 48 h, read-out: GI; how it was run: as §1
SF-295 = test: Cytotoxicity against human SF295 cells assessed as growth inhibition at 10 uM after 48 hrs by sulphorhodamine B assay; assay type: functional; conditions: SF-295, 48 h, read-out: GI; how it was run: as §1
DU-145 = test: Cytotoxicity against human DU145 cells assessed as growth inhibition at 10 uM after 48 hrs by sulphorhodamine B assay; assay type: functional; conditions: DU-145, 48 h, read-out: GI; how it was run: as §1
SF-268 = test: Cytotoxicity against human SF268 cells assessed as growth inhibition at 10 uM after 48 hrs by sulphorhodamine B assay; assay type: functional; conditions: SF-268, 48 h, read-out: GI; how it was run: as §1
PC-3 = test: Cytotoxicity against human PC3 cells assessed as growth inhibition at 10 uM after 48 hrs by sulphorhodamine B assay; assay type: functional; conditions: PC-3, 48 h, read-out: GI; how it was run: as §1
UACC-62 = test: Cytotoxicity against human UACC62 cells assessed as growth inhibition at 10 uM after 48 hrs by sulphorhodamine B assay; assay type: functional; conditions: UACC-62, 48 h, read-out: GI; how it was run: as §1
SK-MEL-2 = test: Cytotoxicity against human SK-MEL-2 cells assessed as growth inhibition at 10 uM after 48 hrs by sulphorhodamine B assay; assay type: functional; conditions: SK-MEL-2, 48 h, read-out: GI; how it was run: as §1
SK-MEL-5 = test: Cytotoxicity against human SK-MEL-5 cells assessed as growth inhibition at 10 uM after 48 hrs by sulphorhodamine B assay; assay type: functional; conditions: SK-MEL-5, 48 h, read-out: GI; how it was run: as §1
M14 = test: Cytotoxicity against human M14 cells assessed as growth inhibition at 10 uM after 48 hrs by sulphorhodamine B assay; assay type: functional; conditions: M14, 48 h, read-out: GI; how it was run: as §1
LOX IMVI = test: Cytotoxicity against human LOXIMVI cells assessed as growth inhibition at 10 uM after 48 hrs by sulphorhodamine B assay; assay type: functional; conditions: read-out: GI; how it was run: as §1
UO-31 = test: Cytotoxicity against human UO31 cells assessed as growth inhibition at 10 uM after 48 hrs by sulphorhodamine B assay; assay type: functional; conditions: UO-31, 48 h, read-out: GI; how it was run: as §1
CAKI-1 = test: Cytotoxicity against human Caki1 cells assessed as growth inhibition at 10 uM after 48 hrs by sulphorhodamine B assay; assay type: functional; conditions: CAKI-1, 48 h, read-out: GI; how it was run: as §1
RXF 393 = test: Cytotoxicity against human RXF393 cells assessed as growth inhibition at 10 uM after 48 hrs by sulphorhodamine B assay; assay type: functional; conditions: RXF 393, 48 h, read-out: GI; how it was run: as §1
ACHN = test: Cytotoxicity against human ACHN cells assessed as growth inhibition at 10 uM after 48 hrs by sulphorhodamine B assay; assay type: functional; conditions: read-out: GI; how it was run: as §1
SR = test: Cytotoxicity against human SR cells assessed as growth inhibition at 10 uM after 48 hrs by sulphorhodamine B assay; assay type: functional; conditions: read-out: GI; how it was run: as §1
A498 = test: Cytotoxicity against human A498 cells assessed as growth inhibition at 10 uM after 48 hrs by sulphorhodamine B assay; assay type: functional; conditions: A498, 48 h, read-out: GI; how it was run: as §1
RPMI-8226 = test: Cytotoxicity against human RPMI8226 cells assessed as growth inhibition at 10 uM after 48 hrs by sulphorhodamine B assay; assay type: functional; conditions: RPMI-8226, 48 h, read-out: GI; how it was run: as §1
MOLT-4 = test: Cytotoxicity against human MOLT4 cells assessed as growth inhibition at 10 uM after 48 hrs by sulphorhodamine B assay; assay type: functional; conditions: MOLT-4, 48 h, read-out: GI; how it was run: as §1
K562 = test: Cytotoxicity against human K562 cells assessed as growth inhibition at 10 uM after 48 hrs by sulphorhodamine B assay; assay type: functional; conditions: K562, 48 h, read-out: GI; how it was run: as §1
HL-60(TB) = test: Cytotoxicity against human HL-60(TB) cells assessed as growth inhibition at 10 uM after 48 hrs by sulphorhodamine B assay; assay type: functional; conditions: HL-60, 48 h, read-out: GI
How it was run: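 NCI-60 one-dose primary screen run to the Drug Evaluation Branch protocol. Cells are exposed to a single 10 µM concentration for 48 h continuously, and growth is read by SRB protein assay. Data are reported as percent growth of treated cells, expressed as % growth inhibition.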

SK-OV-3 = test: Cytotoxicity against human SKOV3 cells assessed as growth inhibition at 10 uM after 48 hrs by sulphorhodamine B assay; assay type: functional; conditions: SK-OV-3, 48 h, read-out: GI; how it was run: as §1
CCRF-CEM = test: Cytotoxicity against human CCRF-CEM cells assessed as growth inhibition at 10 uM after 48 hrs by sulphorhodamine B assay; assay type: functional; conditions: read-out: GI; how it was run: as §1
OVCAR-5 = test: Cytotoxicity against human OVCAR5 cells assessed as growth inhibition at 10 uM after 48 hrs by sulphorhodamine B assay; assay type: functional; conditions: OVCAR-5, 48 h, read-out: GI; how it was run: as §1
OVCAR-4 = test: Cytotoxicity against human OVCAR4 cells assessed as growth inhibition at 10 uM after 48 hrs by sulphorhodamine B assay; assay type: functional; conditions: OVCAR-4, 48 h, read-out: GI; how it was run: as §1
IGROV-1 = test: Cytotoxicity against human IGROV1 cells assessed as growth inhibition at 10 uM after 48 hrs by sulphorhodamine B assay; assay type: functional; conditions: IGROV-1, 48 h, read-out: GI; how it was run: as §1
T47D = test: Cytotoxicity against human T47D cells assessed as growth inhibition at 10 uM after 48 hrs by sulphorhodamine B assay; assay type: functional; conditions: read-out: GI; how it was run: as §1
Hs-578T = test: Cytotoxicity against human Hs578T cells assessed as growth inhibition at 10 uM after 48 hrs by sulphorhodamine B assay; assay type: functional; conditions: read-out: GI; how it was run: as §1
NCI-H522 = test: Cytotoxicity against human NCI-H522 cells assessed as growth inhibition at 10 uM after 48 hrs by sulphorhodamine B assay; assay type: functional; conditions: NCI-H522, 48 h, read-out: GI; how it was run: as §1
HT-29 = test: Cytotoxicity against human HT-29 cells assessed as growth inhibition at 10 uM after 48 hrs by sulphorhodamine B assay; assay type: functional; conditions: HT-29, 48 h, read-out: GI; how it was run: as §1
MCF7 = test: Cytotoxicity against human MCF7 cells assessed as growth inhibition at 10 uM after 48 hrs by sulphorhodamine B assay; assay type: functional; conditions: MCF7, 48 h, read-out: GI; how it was run: as §1
MDA-MB-435 = test: Cytotoxicity against human MDA-MB-435 cells assessed as growth inhibition at 10 uM after 48 hrs by sulphorhodamine B assay; assay type: functional; conditions: MDA-MB-435, 48 h, read-out: GI; how it was run: as §1
HCT-15 = test: Cytotoxicity against human HCT15 cells assessed as growth inhibition at 10 uM after 48 hrs by sulphorhodamine B assay; assay type: functional; conditions: HCT-15, 48 h, read-out: GI; how it was run: as §1
HCT-116 = test: Cytotoxicity against human HCT116 cells assessed as growth inhibition at 10 uM after 48 hrs by sulphorhodamine B assay; assay type: functional; conditions: HCT-116, 48 h, read-out: GI; how it was run: as §1

`CC1CCCc2c1nc1[nH]c(=S)nc(N)c1c2-c1ccc(Cl)cc1` (configuration not stated) gave an inhibition of growth at 10 µM (HOP-92) of less than 10%, an inhibition of growth at 10 µM (NCI-H23) of 10.1% and an inhibition of growth at 10 µM [1] of 14.5%. For the same compound, the inhibition of growth at 10 µM (A549) was less than 10%, the IC50 [2] was 0.151 µg/mL (≈ 0.423 µM) and the Activity [3] was “Active”. The inhibition of growth at 10 µM (NCI/ADR-RES) was less than 10%, the inhibition of growth at 10 µM (SNB-75) was 10.2% and the inhibition of growth at 10 µM (U-251) was less than 10%. The inhibition of growth at 10 µM (SNB-19) was 10%, the inhibition of growth at 10 µM (SF-295) was less than 10% and the inhibition of growth at 10 µM (DU-145) was less than 10%. The inhibition of growth at 10 µM (SF-268) was 18.8%, the inhibition of growth at 10 µM (PC-3) was 56.7% and the inhibition of growth at 10 µM (UACC-62) was 15.8%. It also gave an inhibition of growth at 10 µM (SK-MEL-2) of 11.4%, an inhibition of growth at 10 µM (SK-MEL-5) of 10.3% and an inhibition of growth at 10 µM (M14) of less than 10%. For the same compound, the inhibition of growth at 10 µM (LOX IMVI) was less than 10%, the inhibition of growth at 10 µM (UO-31) was less than 10% and the inhibition of growth at 10 µM (CAKI-1) was 31.3%. The inhibition of growth at 10 µM (RXF 393) was less than 10%, the inhibition of growth at 10 µM (ACHN) was less than 10% and the inhibition of growth at 10 µM (SR) was 25.8%. It also gave an inhibition of growth at 10 µM (A498) of 11.5%, an inhibition of growth at 10 µM (RPMI-8226) of 37% and an inhibition of growth at 10 µM (MOLT-4) of 26.2%. For the same compound, the inhibition of growth at 10 µM (K562) was 15%, the inhibition of growth at 10 µM (HL-60(TB)) was 10% and the inhibition of growth at 10 µM (SK-OV-3) was less than 10%. It also gave an inhibition of growth at 10 µM (CCRF-CEM) of 28.8%, an inhibition of growth at 10 µM (OVCAR-5) of less than 10% and an inhibition of growth at 10 µM (OVCAR-4) of less than 10%. For the same compound, the inhibition of growth at 10 µM (IGROV-1) was 10%, the inhibition of growth at 10 µM (T47D) was 15.2% and the inhibition of growth at 10 µM (Hs-578T) was less than 10%. It also gave an inhibition of growth at 10 µM (NCI-H522) of 10%, an inhibition of growth at 10 µM (HT-29) of less than 10% and an inhibition of growth at 10 µM (MCF7) of 10.4%. It also gave an inhibition of growth at 10 µM (MDA-MB-435) of less than 10%, an inhibition of growth at 10 µM (HCT-15) of 14.3% and an inhibition of growth at 10 µM (HCT-116) of 10.5%.
